Test results taken from ChEMBL document CHEMBL1165947, “Synthesis and antitumor activity of 2,5-bis(3'-indolyl)-furans and 3,5-bis(3'-indolyl)-isoxazoles, nortopsentin analogues” (Bioorg Med Chem, 2010).
Values after ≈ are worked out from the molar mass of the structure shown.

Assays:
[1] = Cytotoxicity against human RXF 486L cells after 4 days by modified propidium iodide staining-based fluorescence assay; assay type: functional, cell-based; conditions: 96 h
In short: (§1)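 Cells cultured in RPMI 1640 with 10% fetal calf serum and 0.1 mg/mL gentamicin at 37 °C, 5% CO2. Cells from exponential cultures were trypsinized and plated at 4.000-20.000 cells/well by line. After 24 h recovery, compounds were added at five log-spaced concentrations (highest 100 μg/mL) for 4 days. Proliferation was read as DNA content with aqueous propidium iodide (7 μg/ml), fluorescence ex 530/em 620 nm. Points were run in triplicate.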

[2] = Cytotoxicity against human GXF251L cells after 4 days by modified propidium iodide staining-based fluorescence assay; assay type: functional, cell-based; conditions: GXF 251L, 96 h; in short: as §1
NCI-H522 = test: Growth inhibition of human NCI-H522 cells; assay type: functional
In short: (§2)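 Values come from the NCI in vitro disease-oriented human tumor cell screen. GI50 is the concentration giving 50% growth inhibition of tumor cells; pGI50 is its −log molar form.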

[3] = Growth inhibition of human Hs 578T cells; assay type: functional
SNB-75 = test: Growth inhibition of human SNB75 cells; assay type: functional; in short: as §2
LNCaP = test: Cytotoxicity against human LNCAP cells after 4 days by modified propidium iodide staining-based fluorescence assay; assay type: functional, cell-based; conditions: 96 h; in short: as §1
A549 [4] = test: Growth inhibition of human A549 cells; assay type: functional
PANC-1 = test: Cytotoxicity against human PANC1 cells after 4 days by modified propidium iodide staining-based fluorescence assay; assay type: functional, cell-based; conditions: PANC-1, 96 h; in short: as §1
786-0 = test: Growth inhibition of human 786-0 cells; assay type: functional
KM12 = test: Growth inhibition of human KM12 cells; assay type: functional
[5] = Cytotoxicity against human UXF 1138L cells after 4 days by modified propidium iodide staining-based fluorescence assay; assay type: functional, cell-based; conditions: 96 h; in short: as §1
A549 [6] = test: Cytotoxicity against human A549 cells after 4 days by modified propidium iodide staining-based fluorescence assay; assay type: functional, cell-based; conditions: A549, 96 h; in short: as §1
HT-29 = test: Growth inhibition of human HT-29 cells; assay type: functional
[7] = Cytotoxicity against human LXFA 289L cells after 4 days by modified propidium iodide staining-based fluorescence assay; assay type: functional, cell-based; conditions: 96 h; in short: as §1
U-251 = test: Growth inhibition of human U251 cells; assay type: functional; in short: as §2
OVCAR-8 = test: Growth inhibition of human OVCAR8 cells; assay type: functional; in short: as §2
DU-145 = test: Cytotoxicity against human DU145 cells after 4 days by modified propidium iodide staining-based fluorescence assay; assay type: functional, cell-based; conditions: DU-145, 96 h; in short: as §1
SK-OV-3 = test: Growth inhibition of human SKOV3 cells; assay type: functional; in short: as §2
SF-539 = test: Growth inhibition of human SF539 cells; assay type: functional; in short: as §2
SN12C = test: Growth inhibition of human SN12C cells; assay type: functional; in short: as §2
MCF7 = test: Growth inhibition of human MCF7 cells; assay type: functional; in short: as §2
SW-620 = test: Growth inhibition of human SW620 cells; assay type: functional; in short: as §2
A498 = test: Growth inhibition of human A498 cells; assay type: functional
UACC-62 = test: Growth inhibition of human UACC62 cells; assay type: functional; in short: as §2
NCI-H23 = test: Growth inhibition of human NCI-H23 cells; assay type: functional; in short: as §2
NCI-H322M = test: Growth inhibition of human NCI-H322M cells; assay type: functional; in short: as §2
OVCAR-3 = test: Growth inhibition of human OVCAR-3 cells; assay type: functional; in short: as §2
SF-295 = test: Growth inhibition of human SF295 cells; assay type: functional; in short: as §2
[8] = Cytotoxicity against human PC3M cells after 4 days by modified propidium iodide staining-based fluorescence assay; assay type: functional, cell-based; conditions: PC-3M, 96 h; in short: as §1
SR = test: Growth inhibition of human SR cells; assay type: functional; in short: as §2
TK-10 = test: Growth inhibition of human TK10 cells; assay type: functional; in short: as §2
NCI-H460 = test: Growth inhibition of human NCI-H460 cells; assay type: functional; in short: as §2
HCT-116 [9] = test: Cytotoxicity against human HCT116 cells after 4 days by modified propidium iodide staining-based fluorescence assay; assay type: functional, cell-based; conditions: HCT-116, 96 h; in short: as §1
[10] = Cytotoxicity against human MEXF 520L cells after 4 days by modified propidium iodide staining-based fluorescence assay; assay type: functional, cell-based; conditions: 96 h; in short: as §1
[11] = Growth inhibition of human […] cells; assay type: functional; in short: as §2
HOP-92 = test: Growth inhibition of human HOP92 cells; assay type: functional
HCT-116 [12] = test: Growth inhibition of human HCT116 cells; assay type: functional
HOP-62 = test: Growth inhibition of human HOP62 cells; assay type: functional
HCT-15 = test: Growth inhibition of human HCT15 cells; assay type: functional
SK-MEL-2 = test: Growth inhibition of human SK-MEL-2 cells; assay type: functional; in short: as §2
T-24 = test: Cytotoxicity against human T24 cells after 4 days by modified propidium iodide staining-based fluorescence assay; assay type: functional, cell-based; conditions: T-24, 96 h; in short: as §1
[13] = Cytotoxicity against human 899L cells after 4 days by modified propidium iodide staining-based fluorescence assay; assay type: functional, cell-based; conditions: 96 h; in short: as §1

`COc1ccc2c(c1)c(-c1ccc(-c3cn(C)c4ccc(OC)cc34)o1)cn2C` showed an IC50 [1] of over 100 µg/mL, an IC50 [2] of 3.8 µg/mL (≈ 9.83 µM) and a GI50 (NCI-H522) of 3.42 µM. The GI50 [3] was 5.11 µM, the GI50 (SNB-75) was 13.6 µM and the IC50 (LNCaP) was 28.2 µg/mL (≈ 73 µM). The GI50 (A549 [4]) was 18.4 µM, the IC50 (PANC-1) was 6.4 µg/mL (≈ 16.6 µM) and the GI50 (786-0) was over 100 µM. For the same compound, the GI50 (KM12) was 2.73 µM, the IC50 [5] was 13.7 µg/mL (≈ 35.5 µM) and the IC50 (A549 [6]) was 9.6 µg/mL (≈ 24.8 µM). For the same compound, the GI50 (HT-29) was 22 µM, the IC50 [7] was over 100 µg/mL and the GI50 (U-251) was 3.66 µM. The GI50 (OVCAR-8) was 8.02 µM, the IC50 (DU-145) was over 100 µg/mL and the GI50 (SK-OV-3) was over 100 µM. It also gave a GI50 (SF-539) of 2.47 µM, a GI50 (SN12C) of 21.6 µM and a GI50 (MCF7) of 17.3 µM. It also gave a GI50 (SW-620) of 4.55 µM, a GI50 (A498) of over 100 µM and a GI50 (UACC-62) of 3.81 µM. It also gave a GI50 (NCI-H23) of 17.3 µM, a GI50 (NCI-H322M) of over 100 µM and a GI50 (OVCAR-3) of 8.51 µM. For the same compound, the GI50 (SF-295) was 13.4 µM, the IC50 [8] was 4.1 µg/mL (≈ 10.6 µM) and the GI50 (SR) was 1.63 µM. It also gave a GI50 (TK-10) of 11 µM, a GI50 (NCI-H460) of 9.89 µM and an IC50 (HCT-116 [9]) of 50.4 µg/mL (≈ 130 µM). For the same compound, the IC50 [10] was 6.4 µg/mL (≈ 16.6 µM), the GI50 [11] was 2.25 µM and the GI50 (HOP-92) was 1.03 µM. The GI50 (HCT-116 [12]) was 8.8 µM, the GI50 (HOP-62) was over 100 µM and the GI50 (HCT-15) was 4.22 µM. The GI50 (SK-MEL-2) was 2.13 µM, the IC50 (T-24) was over 100 µg/mL and the IC50 [13] was over 100 µg/mL.
